Calls of active or inactive are those of the source. No cut-off for these calls is given here.
Tests used:
[1] = molecular target: Tyrosine-protein kinase ABL1 (Homo sapiens, UniProt P00519); experiment: Inhibition of ABL ACT labeling site in human A-375 cells at 0.05 uM by KiNativ Profiling analysis relative to control; format: cell-based
[2] = molecular target: Casein kinase I isoform delta (Homo sapiens) (UniProt P48730); experiment: Inhibition of CK1 delta K2 labeling site in human Huh-7 cells at 1 uM by KiNativ Profiling analysis relative to control; format: cell-based
[3] = molecular target: Casein kinase I isoform epsilon (Homo sapiens) (UniProt P49674); experiment: Inhibition of CK1epsilon Lys2 labeling site in human A-375 cells at 0.5 uM by KiNativ Profiling analysis relative to control; format: cell-based
[4] = molecular target: Phosphatidylinositol 4-phosphate 3-kinase C2 domain-containing subunit beta (Homo sapiens) (UniProt O00750); experiment: Inhibition of PIK3C2B ATP labeling site in human Huh-7 cells at 1 uM by KiNativ Profiling analysis relative to control; format: cell-based
[5] = molecular target: Serine/threonine-protein kinase ULK2 (Homo sapiens) (UniProt Q8IYT8); experiment: Inhibition of ULK2 (unknown origin) at 10 uM by Ambit Kinomescan binding assay
[6] = molecular target: Dual specificity protein kinase TTK (Homo sapiens) (UniProt P33981); experiment: Inhibition of TTK (unknown origin) at 10 uM by Ambit Kinomescan binding assay relative to control; values are per cent of control
[7] = molecular target: Serine/threonine-protein kinase tousled-like 2 (Homo sapiens) (UniProt Q86UE8); experiment: Inhibition of TLK2 (unknown origin) at 10 uM by Ambit Kinomescan binding assay
[8] = molecular target: Rho-associated protein kinase 2 (Homo sapiens) (UniProt O75116); experiment: Inhibition of ROCK2 (unknown origin) at 10 uM by Ambit Kinomescan binding assay
How it was run: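 ATP-site competition binding assay across a panel of more than 420 kinases, with each compound tested at 10 or 1 μM.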

[9] = molecular target: Tyrosine-protein kinase CSK (Homo sapiens, UniProt P41240); experiment: Inhibition of CSK ACT labeling site harbouring VSDFGLTKEASSTQDTGK in human A-375 cells at 0.05 uM by KiNativ Profiling analysis relative to control; format: cell-based
[10] = molecular target: Non-receptor tyrosine-protein kinase TYK2 (Homo sapiens) (UniProt P29597); experiment: Inhibition of TYK2 domain2 ACT labeling site in human A-375 cells at 0.5 uM by KiNativ Profiling analysis relative to control; format: cell-based
[11] = molecular target: T1, Serine/threonine-protein kinase STK11 (Homo sapiens) (UniProt Q15831); experiment: Inhibition of LKB1 (unknown origin) at 10 uM by Ambit Kinomescan binding assay
T1 sequence (whole entry): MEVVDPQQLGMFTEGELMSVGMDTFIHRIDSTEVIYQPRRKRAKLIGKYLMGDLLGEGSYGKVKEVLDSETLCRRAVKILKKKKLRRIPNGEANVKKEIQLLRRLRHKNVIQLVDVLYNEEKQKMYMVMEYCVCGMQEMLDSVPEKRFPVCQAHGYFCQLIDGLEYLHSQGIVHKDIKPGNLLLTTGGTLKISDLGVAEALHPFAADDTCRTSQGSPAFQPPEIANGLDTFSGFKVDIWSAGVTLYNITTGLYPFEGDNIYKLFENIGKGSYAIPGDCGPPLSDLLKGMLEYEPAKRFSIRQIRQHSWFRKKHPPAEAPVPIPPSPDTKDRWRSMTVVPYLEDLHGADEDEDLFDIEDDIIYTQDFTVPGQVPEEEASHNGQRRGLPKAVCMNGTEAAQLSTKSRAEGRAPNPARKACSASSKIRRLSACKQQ

[12] = molecular target: Calcium/calmodulin-dependent protein kinase type II subunit delta (Homo sapiens) (UniProt Q13557); experiment: Inhibition of CaMK2d Lys1 labeling site harbouring IPTGQEYAAKIINTKK in human Huh-7 cells at 1 uM by KiNativ Profiling analysis relative to control; format: cell-based
[13] = molecular target: Mitogen-activated protein kinase 3 (Homo sapiens) (UniProt P27361); experiment: Inhibition of Erk1 Lys2 labeling site harbouring YIHSANVLHRDLKPSNLLINTTCDLK in human Huh-7 cell lysate at 1 uM by KiNativ Profiling analysis relative to control; format: subcellular
[14] = molecular target: T1, Serine/threonine-protein kinase STK11 (Homo sapiens); experiment: Inhibition of LKB1 Lys2 labeling site in human Huh-7 cells at 1 uM by KiNativ Profiling analysis relative to control; format: cell-based
[15] = molecular target: Serine/threonine-protein kinase Nek6 (Homo sapiens) (UniProt Q9HC98); experiment: Inhibition of NEK6 Lys2 labeling site harbouring VMHRDIKPANVFITATGVVK in human Huh-7 cells at 1 uM by KiNativ Profiling analysis relative to control; format: cell-based
[16] = molecular target: Serine/threonine-protein kinase SMG1 (Homo sapiens) (UniProt Q96Q15); experiment: Inhibition of SMG1 ATP labeling site in human Huh-7 cell lysate at 1 uM by KiNativ Profiling analysis relative to control; format: subcellular
[17] = molecular target: 5'-AMP-activated protein kinase catalytic subunit alpha-2 (Homo sapiens) (UniProt P54646); experiment: Inhibition of AMPKa2 Lys1 labeling site in human Huh-7 cells at 1 uM by KiNativ Profiling analysis relative to control; format: cell-based
[18] = molecular target: Protein kinase C eta type (Homo sapiens) (UniProt P24723); experiment: Inhibition of PRKCH (unknown origin) at 1 uM by Ambit Kinomescan binding assay relative to control; values are per cent of control
[19] = molecular target: Cyclin-dependent kinase 1 (Homo sapiens) (UniProt P06493); experiment: Inhibition of CDC2 Lys2 labeling site harbouring DLKPQNLLIDDKGTIK in human A-375 cells at 0.05 uM by KiNativ Profiling analysis relative to control; format: cell-based
[20] = molecular target: Tyrosine-protein kinase JAK1 (Homo sapiens) (UniProt P23458); experiment: Inhibition of JAK1 JH1catalytic domain (unknown origin) at 1 uM by Ambit Kinomescan binding assay relative to control
[21] = molecular target: Mitogen-activated protein kinase 14 (Homo sapiens, UniProt Q16539); experiment: Inhibition of p38 alpha (unknown origin) at 1 uM by Ambit Kinomescan binding assay relative to control; values are per cent of control
[22] = test system: Epidermal growth factor receptor (Homo sapiens), P00533 [UNDEFINED MUTATION]; experiment: Inhibition of EGFR L747-E749del/A750P mutant (unknown origin) at 1 uM by Ambit Kinomescan binding assay relative to control
[23] = molecular target: Serine/threonine-protein kinase Chk2 (Homo sapiens) (UniProt O96017); experiment: Inhibition of CHEK2 (unknown origin) at 1 uM by Ambit Kinomescan binding assay relative to control
[24] = molecular target: Serine/threonine-protein kinase N2 (Homo sapiens) (UniProt Q16513); experiment: Inhibition of PKN2 (unknown origin) at 1 uM by Ambit Kinomescan binding assay relative to control; values are per cent of control
[25] = molecular target: Serine/threonine-protein kinase PAK 6 (Homo sapiens) (UniProt Q9NQU5); experiment: Inhibition of PAK6 (unknown origin) at 1 uM by Ambit Kinomescan binding assay relative to control; values are per cent of control

Serine/threonine-protein kinase tousled-like 2 (Homo sapiens), sequence (Q86UE8 whole entry, looked up): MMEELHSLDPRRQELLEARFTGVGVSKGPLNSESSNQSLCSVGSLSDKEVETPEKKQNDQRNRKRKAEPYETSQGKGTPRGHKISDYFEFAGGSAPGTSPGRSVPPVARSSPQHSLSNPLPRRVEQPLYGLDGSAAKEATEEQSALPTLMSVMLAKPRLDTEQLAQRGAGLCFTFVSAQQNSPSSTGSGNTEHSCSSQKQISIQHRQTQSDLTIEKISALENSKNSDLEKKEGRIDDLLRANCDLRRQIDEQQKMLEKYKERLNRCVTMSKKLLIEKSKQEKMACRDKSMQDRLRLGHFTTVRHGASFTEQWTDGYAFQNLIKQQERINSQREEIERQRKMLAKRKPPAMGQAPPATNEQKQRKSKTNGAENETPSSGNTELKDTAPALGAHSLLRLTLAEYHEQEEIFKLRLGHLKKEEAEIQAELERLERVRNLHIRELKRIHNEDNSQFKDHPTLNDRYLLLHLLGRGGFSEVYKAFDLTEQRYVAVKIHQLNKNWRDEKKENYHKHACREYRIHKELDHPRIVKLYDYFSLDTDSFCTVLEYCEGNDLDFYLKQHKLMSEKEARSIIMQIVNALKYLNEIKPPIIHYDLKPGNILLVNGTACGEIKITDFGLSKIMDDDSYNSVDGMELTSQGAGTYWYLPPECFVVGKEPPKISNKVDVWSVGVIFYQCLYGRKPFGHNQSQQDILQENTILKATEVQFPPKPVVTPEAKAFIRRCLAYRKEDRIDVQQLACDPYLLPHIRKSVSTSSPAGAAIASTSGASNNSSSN
Tyrosine-protein kinase CSK, sequence (P41240 2-450 limits assumed): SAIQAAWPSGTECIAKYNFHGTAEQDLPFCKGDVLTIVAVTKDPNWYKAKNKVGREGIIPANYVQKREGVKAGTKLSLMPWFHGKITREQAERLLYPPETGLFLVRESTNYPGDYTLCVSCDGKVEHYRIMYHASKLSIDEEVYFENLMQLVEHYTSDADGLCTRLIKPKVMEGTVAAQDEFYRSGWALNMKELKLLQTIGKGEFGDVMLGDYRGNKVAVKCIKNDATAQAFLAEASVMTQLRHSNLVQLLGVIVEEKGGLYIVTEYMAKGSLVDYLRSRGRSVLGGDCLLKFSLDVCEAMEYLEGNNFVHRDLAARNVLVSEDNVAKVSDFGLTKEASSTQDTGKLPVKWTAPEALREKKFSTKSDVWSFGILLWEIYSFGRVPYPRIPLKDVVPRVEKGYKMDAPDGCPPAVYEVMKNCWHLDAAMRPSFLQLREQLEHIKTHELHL
Non-receptor tyrosine-protein kinase TYK2 (Homo sapiens), sequence (P29597 whole entry, the tested form may be a part): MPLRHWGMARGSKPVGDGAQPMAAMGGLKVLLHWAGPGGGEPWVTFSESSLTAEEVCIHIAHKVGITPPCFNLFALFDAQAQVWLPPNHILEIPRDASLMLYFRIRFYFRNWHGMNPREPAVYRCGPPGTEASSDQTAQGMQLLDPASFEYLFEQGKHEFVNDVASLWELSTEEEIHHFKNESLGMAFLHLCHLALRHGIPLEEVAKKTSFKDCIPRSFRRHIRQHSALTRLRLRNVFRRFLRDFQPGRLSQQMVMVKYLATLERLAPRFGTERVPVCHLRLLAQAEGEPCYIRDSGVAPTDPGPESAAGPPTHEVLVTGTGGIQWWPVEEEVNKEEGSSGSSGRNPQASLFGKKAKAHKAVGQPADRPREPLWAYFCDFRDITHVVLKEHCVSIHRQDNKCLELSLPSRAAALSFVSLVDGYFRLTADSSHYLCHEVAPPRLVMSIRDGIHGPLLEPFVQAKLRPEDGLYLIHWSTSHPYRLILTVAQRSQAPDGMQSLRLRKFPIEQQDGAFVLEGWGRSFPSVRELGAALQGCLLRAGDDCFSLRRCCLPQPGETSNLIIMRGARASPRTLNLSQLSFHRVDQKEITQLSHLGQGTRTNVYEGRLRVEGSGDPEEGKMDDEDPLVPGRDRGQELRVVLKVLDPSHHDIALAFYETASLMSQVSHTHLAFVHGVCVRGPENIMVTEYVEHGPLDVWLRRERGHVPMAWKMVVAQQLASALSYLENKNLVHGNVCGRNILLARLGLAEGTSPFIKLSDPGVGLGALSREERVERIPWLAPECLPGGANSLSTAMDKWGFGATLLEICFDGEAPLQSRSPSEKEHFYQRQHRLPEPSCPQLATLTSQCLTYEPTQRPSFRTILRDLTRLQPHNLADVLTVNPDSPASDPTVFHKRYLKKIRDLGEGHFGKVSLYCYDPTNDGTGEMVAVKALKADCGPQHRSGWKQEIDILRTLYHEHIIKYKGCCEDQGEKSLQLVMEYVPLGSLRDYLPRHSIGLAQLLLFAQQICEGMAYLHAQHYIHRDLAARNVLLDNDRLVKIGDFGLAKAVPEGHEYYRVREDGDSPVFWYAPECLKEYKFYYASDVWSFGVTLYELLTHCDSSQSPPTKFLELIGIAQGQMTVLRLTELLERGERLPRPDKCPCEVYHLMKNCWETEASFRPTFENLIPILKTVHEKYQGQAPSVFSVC
Serine/threonine-protein kinase Chk2 (Homo sapiens), sequence (O96017 whole entry): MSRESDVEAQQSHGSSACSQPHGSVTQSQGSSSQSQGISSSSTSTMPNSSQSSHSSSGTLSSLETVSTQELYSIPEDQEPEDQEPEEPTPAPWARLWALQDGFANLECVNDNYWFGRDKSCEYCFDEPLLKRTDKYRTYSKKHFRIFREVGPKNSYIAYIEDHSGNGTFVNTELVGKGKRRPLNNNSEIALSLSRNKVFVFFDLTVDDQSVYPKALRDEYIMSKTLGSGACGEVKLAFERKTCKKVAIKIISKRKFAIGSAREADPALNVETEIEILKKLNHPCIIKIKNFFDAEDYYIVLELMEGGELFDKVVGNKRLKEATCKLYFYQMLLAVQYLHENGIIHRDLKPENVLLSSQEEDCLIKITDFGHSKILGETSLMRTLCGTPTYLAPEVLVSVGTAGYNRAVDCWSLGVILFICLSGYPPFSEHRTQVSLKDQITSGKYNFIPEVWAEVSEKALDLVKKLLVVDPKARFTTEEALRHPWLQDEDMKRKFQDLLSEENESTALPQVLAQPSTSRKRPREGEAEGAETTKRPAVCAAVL
Serine/threonine-protein kinase N2 (Homo sapiens), sequence (Q16513 whole entry, looked up): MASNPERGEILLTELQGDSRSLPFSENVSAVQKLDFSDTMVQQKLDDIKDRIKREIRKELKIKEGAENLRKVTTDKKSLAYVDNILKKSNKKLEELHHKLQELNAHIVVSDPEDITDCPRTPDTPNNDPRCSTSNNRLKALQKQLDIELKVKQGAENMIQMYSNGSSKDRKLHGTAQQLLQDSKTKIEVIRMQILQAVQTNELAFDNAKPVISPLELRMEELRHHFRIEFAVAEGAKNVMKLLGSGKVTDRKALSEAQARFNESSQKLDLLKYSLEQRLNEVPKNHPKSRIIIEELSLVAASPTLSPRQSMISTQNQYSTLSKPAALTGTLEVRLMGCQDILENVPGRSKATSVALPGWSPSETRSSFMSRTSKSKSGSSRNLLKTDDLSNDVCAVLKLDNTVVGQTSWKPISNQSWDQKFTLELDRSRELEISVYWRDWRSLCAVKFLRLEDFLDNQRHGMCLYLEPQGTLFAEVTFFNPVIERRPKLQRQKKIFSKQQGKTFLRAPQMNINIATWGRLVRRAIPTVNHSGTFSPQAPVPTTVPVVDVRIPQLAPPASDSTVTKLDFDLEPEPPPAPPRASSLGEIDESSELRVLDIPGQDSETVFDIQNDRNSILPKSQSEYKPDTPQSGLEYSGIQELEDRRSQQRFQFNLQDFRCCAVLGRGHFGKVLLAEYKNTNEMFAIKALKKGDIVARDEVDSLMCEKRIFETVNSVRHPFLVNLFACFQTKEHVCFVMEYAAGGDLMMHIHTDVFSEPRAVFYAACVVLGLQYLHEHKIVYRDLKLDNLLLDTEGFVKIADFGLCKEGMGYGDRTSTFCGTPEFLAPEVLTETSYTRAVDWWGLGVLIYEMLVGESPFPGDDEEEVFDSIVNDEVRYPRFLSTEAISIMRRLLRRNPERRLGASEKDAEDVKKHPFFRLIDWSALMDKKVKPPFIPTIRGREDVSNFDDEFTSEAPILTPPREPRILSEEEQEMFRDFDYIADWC
Cyclin-dependent kinase 1 (Homo sapiens), sequence (P06493 whole entry, looked up, the tested form may be a part): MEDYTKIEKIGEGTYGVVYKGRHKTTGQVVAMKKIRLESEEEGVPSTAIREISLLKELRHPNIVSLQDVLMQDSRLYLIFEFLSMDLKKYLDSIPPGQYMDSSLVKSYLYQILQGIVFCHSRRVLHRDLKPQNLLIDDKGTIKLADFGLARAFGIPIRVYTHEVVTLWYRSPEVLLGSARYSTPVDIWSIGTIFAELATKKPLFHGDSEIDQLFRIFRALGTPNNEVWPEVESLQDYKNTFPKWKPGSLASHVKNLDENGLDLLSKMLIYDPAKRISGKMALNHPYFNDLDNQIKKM
Calcium/calmodulin-dependent protein kinase type II subunit delta (Homo sapiens), sequence (Q13557 whole entry): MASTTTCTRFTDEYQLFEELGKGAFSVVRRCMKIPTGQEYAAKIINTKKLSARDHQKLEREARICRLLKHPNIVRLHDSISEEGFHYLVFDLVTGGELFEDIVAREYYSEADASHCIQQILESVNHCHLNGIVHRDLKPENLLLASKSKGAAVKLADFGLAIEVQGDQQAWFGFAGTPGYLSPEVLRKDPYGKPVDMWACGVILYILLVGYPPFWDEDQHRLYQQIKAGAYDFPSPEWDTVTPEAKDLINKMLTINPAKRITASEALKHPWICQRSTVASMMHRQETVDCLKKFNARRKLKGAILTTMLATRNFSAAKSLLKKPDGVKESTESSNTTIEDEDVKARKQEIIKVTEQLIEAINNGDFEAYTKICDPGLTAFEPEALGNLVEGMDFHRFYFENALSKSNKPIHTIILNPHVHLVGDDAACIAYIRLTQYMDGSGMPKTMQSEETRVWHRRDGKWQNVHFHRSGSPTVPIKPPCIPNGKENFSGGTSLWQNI
Serine/threonine-protein kinase Nek6 (Homo sapiens), sequence (Q9HC98 whole entry): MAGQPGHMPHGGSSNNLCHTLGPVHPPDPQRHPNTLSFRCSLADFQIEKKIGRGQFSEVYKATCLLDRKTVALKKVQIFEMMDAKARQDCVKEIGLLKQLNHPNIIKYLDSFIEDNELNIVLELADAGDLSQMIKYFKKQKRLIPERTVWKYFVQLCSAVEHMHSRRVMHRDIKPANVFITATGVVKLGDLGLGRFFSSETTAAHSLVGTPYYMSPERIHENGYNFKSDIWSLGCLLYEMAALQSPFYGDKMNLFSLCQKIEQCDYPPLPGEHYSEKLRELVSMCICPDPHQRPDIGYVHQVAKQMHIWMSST

CCN1CCN(Cc2ccc(NC(=O)c3ccc(C)c(Oc4ccnc5[nH]ccc45)c3)cc2C(F)(F)F)CC1 showed an inhibition [1] of 88.5%, an inhibition [2] of 18.5% and an inhibition [3] of 3.3%. The inhibition [4] was -9.4%, the inhibition [5] was “inactive” and the residual activity [6] was 24%. For the same compound, the inhibition [7] was “inactive”, the inhibition [8] was “inactive” and the inhibition [9] was 23.1%. For the same compound, the inhibition [10] was -3.5% and the inhibition [11] was “inactive”.
In the case of CNc1cc(Oc2cc(C(=O)Nc3cc(N4CCN(C)CC4)cc(C(F)(F)F)c3)ccc2C)ncn1, the inhibition [12] is reported as 11.6%, the inhibition [13] is reported as 20.7% and the inhibition [14] is reported as 15.1%. It also gave an inhibition [15] of 6.9%, an inhibition [16] of 4.2% and an inhibition [17] of -7.5%.
CCN1CCN(Cc2ccc(NC(=O)c3ccc(C)c(/C=C/c4cnc5[nH]ccc5c4OC)c3)cc2C(F)(F)F)CC1 gave a residual activity [18] of 100%, an inhibition [19] of 2.1% and an inhibition [20] of 76%. It also gave a residual activity [21] of 1.7%, an inhibition [22] of 3% and an inhibition [23] of 82%. The residual activity [24] was 35% and the residual activity [25] was 100%.
